# Source: ChEMBL document CHEMBL4831478, “Bispecific Estrogen Receptor α Degraders Incorporating Novel Binders Identified Using DNA-Encoded Chemical Library Screening” (J Med Chem, 2021)
# Experiments:
# Homo sapiens = species on record: Homo sapiens; assay: Selectivity index, ratio of DC50 for induction of ERalpha degradation in human MCF7 cells in presence of VHL298 to DC50 for induction of ERalpha degradation in human MCF7 cells; assay type: cell-based
# Outline: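 MCF7 cells were treated with a PROTAC dose series, alone or co-treated with the VHL ligand VHL298 (5 μM), for 48 h in total before collection. ERα degradation DC50 was determined under both conditions and the two values compared as a ratio.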
# [1] = Plasma protein binding in human; assay type: ADME, cell-free; details: read-out: PPB
# [2] = AUCinfinity in CD1 mouse at 10 mg/kg, sc administered as single dose […]; assay type: ADME, organism-based; parameters: route subcutaneous, dose 10 mg/kg; details: in vivo
# [3] = Drug uptake in CD1 mouse plasma xenografted with human MCF7 cells 10 mg/kg, sc measured after 3 hrs post last dose; details: in vivo
# [4] = Volume of distribution at steady state in CD1 mouse at 0.3 mg/kg, iv administered as cassette dosing […]; assay type: ADME, organism-based; details: in vivo, read-out: Vdss
# [5] = Microsomal stability in human liver microsomes assessed as intrinsic clearance measured upto 60 mins; assay type: ADME, Microsome; details: read-out: CLH
# Outline: (§1)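 Compounds at 2 μM final incubated with pooled human or male mouse liver microsomes. Percent remaining measured at 0, 15, 30, 45 and 60 min and used to calculate in vitro half-life.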
# [6] = Microsomal stability in mouse liver microsomes assessed as intrinsic clearance measured upto 60 mins; assay type: ADME, Microsome; details: read-out: CLH; outline: as §1
# [7] = Cmax in CD1 mouse at 10 mg/kg, sc administered as single dose […]; assay type: ADME, organism-based; parameters: route subcutaneous, dose 10 mg/kg; details: in vivo
# MCF7 [8] = assay: Antiproliferative activity against human MCF7 cells assessed as growth inhibition incubated for 7 days by CellTiter-Glo assay; assay type: functional; details: MCF7, 168 h, time 7 day
# Outline: (§2)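 Breast lines from ATCC, maintained in ATCC-specified media, treated with increasing compound doses in full-serum (complete) media for 7 days. Relative cell number measured by CellTiter-Glo ATP read-out.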
# [9] = Cytotoxicity against human MCF-10A cells assessed as growth inhibition incubated for 7 days by CellTiter-Glo assay; assay type: cell-based; details: time 7 day; outline: as §2
# [10] = Half life in CD1 mouse at 0.3 mg/kg, iv administered as cassette dosing […]; assay type: ADME, organism-based; details: in vivo
# Estrogen receptor [11] = target: T1, Estrogen receptor (Homo sapiens, UniProt P03372); assay: Induction of ERalpha degradation in human MCF7 cells assessed as decrease in ERalpha protein expression incubated for 24 hrs by Western blot analysis; assay type: cell-based
# T1 sequence (P03372 whole entry): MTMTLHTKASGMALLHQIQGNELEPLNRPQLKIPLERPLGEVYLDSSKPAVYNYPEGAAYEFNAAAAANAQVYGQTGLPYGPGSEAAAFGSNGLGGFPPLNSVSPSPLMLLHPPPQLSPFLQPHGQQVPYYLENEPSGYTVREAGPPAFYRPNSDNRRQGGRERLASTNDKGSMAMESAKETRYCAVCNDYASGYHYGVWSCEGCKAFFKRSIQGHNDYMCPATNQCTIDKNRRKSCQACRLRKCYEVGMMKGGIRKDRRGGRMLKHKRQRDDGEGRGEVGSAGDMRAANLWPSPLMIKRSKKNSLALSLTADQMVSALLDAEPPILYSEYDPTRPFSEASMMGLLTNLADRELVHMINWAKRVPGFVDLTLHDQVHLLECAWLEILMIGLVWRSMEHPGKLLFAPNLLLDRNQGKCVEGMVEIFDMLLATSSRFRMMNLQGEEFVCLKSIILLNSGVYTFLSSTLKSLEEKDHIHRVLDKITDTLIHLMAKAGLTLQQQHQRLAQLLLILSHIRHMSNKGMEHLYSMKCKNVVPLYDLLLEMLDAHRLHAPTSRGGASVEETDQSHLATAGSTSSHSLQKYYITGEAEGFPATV
# [12] = Drug uptake in CD1 mouse tumor xenografted with human MCF7 cells 10 mg/kg, sc measured after 3 hrs post last dose; details: in vivo
# [13] = Toxicity in CD1 mouse xenografted with human MCF7 cells assessed as change in body weight at 10 mg/kg, sc administered once daily for 28 days; assay type: organism-based; details: in vivo, 672 h, time 28 day
# Outline: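 Mice implanted with 17β-estradiol pellets (0.18 mg) 2 days before sc right-flank inoculation of 10×10^6 MCF-7 cells in PBS/Matrigel (50:50). Randomized at mean tumor 165 mm³, 8 per group. Dosed 10 mg/kg sc qd; fulvestrant reference 3 mg/mouse sc weekly. Caliper measurements twice weekly, V = 0.5a×b². TGI from medians. Body weight recorded before each dosing.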
# T47D = assay: Antiproliferative activity against human T47D cells assessed as growth inhibition incubated for 7 days by CellTiter-Glo assay; assay type: functional; details: 168 h, time 7 day; outline: as §2
# Estrogen receptor [14] = target: T1, Estrogen receptor; assay: Binding affinity to recombinant His-tagged ERalpha LBD (307 to 554 residue) (unknown origin) expressed in Escherichia coli preincubated for 15 mins followed by ligand addition and measured after 1 hr by fluorescent polarization assay
# Outline: (§3)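 ERα LBD (aa 307–554), WT or D538G, S463P, Y537S, with N-terminal Avi-Tev-His tag, expressed in E. coli T7 Express (20 °C, 12 h, IPTG). Purified by Ni-NTA then size exclusion. Compound preincubated with protein 15 min, fluorescent ligand added, 1 h at room temperature. FP read ex 485/em 535 nm; duplicate runs averaged.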
# Estrogen receptor [15] = target: T1, Estrogen receptor; assay: Induction of ERalpha degradation in human MCF7 cells assessed as decrease in ERalpha protein expression preincubated for 2 hrs followed by compound washout and measured after 22 hrs by Western blotting analysis; assay type: cell-based
# Outline: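 MCF7 in-cell western: 2 h compound treatment, washout, cells collected 22 h later, compared with continuous 24 h treatment; ERα normalized to tubulin.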
# MDA-MB-231 = assay: Antiproliferative activity against human MDA-MB-231 cells assessed as growth inhibition incubated for 7 days by CellTiter-Glo assay; assay type: functional; details: MDA-MB-231, 168 h, time 7 day; outline: as §2
# Estrogen receptor [16] = target: T1, Estrogen receptor; assay: Induction of ERalpha degradation in human MCF7 cells assessed as decrease in ERalpha protein expression incubated for 48 hrs by Western blot analysis; assay type: cell-based
# MCF7 [17] = assay: Antiproliferative activity against human MCF7 cells assessed as reduction in cell viability preincubated with estradiol for 30 mins followed by compound addition and measured after 7 days by CellTiter-Glo assay; assay type: functional, cell-based
# Outline: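 MCF7 cells seeded in hormone-deprived media for 72 h. All wells except minimum-signal controls received 0.1 nM estradiol for 30 min, then compound in a 10-point dose series. Incubated 7 days at 37 °C, 5% CO2; ATP content read by CellTiter-Glo 2.0. Duplicate runs averaged.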
# [18] = Clearance in CD1 mouse at 0.3 mg/kg, iv administered as cassette dosing […]; assay type: ADME, organism-based; details: in vivo
# [19] = Solubility of compound; assay type: physicochemical
# Estrogen receptor [20] = target: T1, Estrogen receptor; assay: Induction of ERalpha degradation in human MCF7 cells assessed as decrease in ERalpha protein expression incubated for 48 hrs in presence of VHL298 by Western blotting analysis; assay type: cell-based
# Outline: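 MCF7 in-cell western for ERα normalized to tubulin after dose titration co-treated with VHL298 at 5 μM, 48 h total treatment before collection.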
# Estrogen receptor [21] = target: Estrogen receptor (Homo sapiens, UniProt P03372, S463P); assay: Binding affinity to ERalpha S463P mutant (unknown origin) expressed in Escherichia coli preincubated for 15 mins followed by ligand addition and measured after 1 hr by fluorescent polarization assay; outline: as §3
# Sequence of Estrogen receptor (Homo sapiens, UniProt P03372, S463P) (P03372 whole entry S463P): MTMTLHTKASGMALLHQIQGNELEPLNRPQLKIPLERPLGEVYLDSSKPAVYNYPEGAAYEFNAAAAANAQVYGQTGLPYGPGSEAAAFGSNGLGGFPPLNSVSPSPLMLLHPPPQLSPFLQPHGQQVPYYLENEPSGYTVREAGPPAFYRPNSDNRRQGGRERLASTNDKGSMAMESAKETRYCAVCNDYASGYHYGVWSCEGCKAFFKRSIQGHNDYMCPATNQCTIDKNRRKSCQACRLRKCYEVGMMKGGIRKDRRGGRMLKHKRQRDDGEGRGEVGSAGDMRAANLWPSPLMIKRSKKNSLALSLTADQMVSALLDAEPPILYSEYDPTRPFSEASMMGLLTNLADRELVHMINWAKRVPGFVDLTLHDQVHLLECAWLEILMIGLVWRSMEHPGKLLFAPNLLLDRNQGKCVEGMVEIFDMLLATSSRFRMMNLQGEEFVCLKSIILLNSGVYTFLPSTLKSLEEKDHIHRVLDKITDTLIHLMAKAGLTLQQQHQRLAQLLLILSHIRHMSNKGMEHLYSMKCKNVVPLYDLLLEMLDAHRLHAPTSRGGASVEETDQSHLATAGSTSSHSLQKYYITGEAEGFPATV
compound,measurement,setting,value
Cc1ncsc1-c1ccc([C@@H](C)NC(=O)[C@@H]2C[C@@H](O)CN2C(=O)[C@H](NC(=O)COCCOCc2cn(CCOc3ccc(N(Cc4cccc(O)c4Cl)CC4(c5ccccc5F)CCCC4)cc3)nn2)C(C)(C)C)cc1,Selectivity Index,Homo sapiens,8
same,fraction unbound,[1],< 0.004
same,AUC(0-inf),[2],14.6 µM·h
same,Drug uptake,[3],Active
same,Vd,[4],4.82 L/kg
same,microsomal CLint,[5],59 µL/min/mg
same,microsomal CLint,[6],249 µL/min/mg
same,Cmax,[7],2130 nM
same,GI50,MCF7 [8],13.8 nM
same,GI50 at 168 h,[9],> 10000 nM
same,half-life,[10],8.7 h
same,DC50,Estrogen receptor [11],4.5 nM
same,Drug uptake,[12],Active
same,Activity,[13],Non-Toxic
same,GI50,T47D,171 nM
same,IC50,Estrogen receptor [14],53 nM
same,DC50,Estrogen receptor [15],37 nM
same,GI50,MDA-MB-231,> 10000 nM
same,DC50,Estrogen receptor [16],6 nM
same,EC50,MCF7 [17],14 nM
same,clearance,[18],23 mL/min/kg
same,solubility,[19],< 0.2 µM
same,DC50,Estrogen receptor [20],14 nM
same,IC50,Estrogen receptor [21],203 nM
